Holding throughout (format): functional
One assay has as its system HCT-15. The assay can be described thus: Growth inhibition of human HCT15 cells at 20 uM after 48 hrs by sulpharhodamine B assay. The settings on record: HCT-15, 48 h, read-out: GI. A digest of the protocol: (§1)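 This is the SRB protein-stain assay on adherent cells in RPMI-1640/MEM with 10% FCS. Each compound in DMSO (vehicle <0.2%) was applied at a single fixed concentration for 48 h. Cells were fixed with TCA and stained with SRB, and the dye was solubilised in Tris and read at 570/620 nm. Percent growth inhibition is relative to vehicle-treated controls, reported as mean ± SD of three experiments run in triplicate.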

A further assay relates to PC-3. Put plainly: Growth inhibition of human PC3 cells at 20 uM after 48 hrs by sulpharhodamine B assay. The settings on record: PC-3, 48 h, read-out: GI. The gist of the method: as §1
In the next assay the test system is THP-1. The assay can be described thus: Growth inhibition of human THP1 cells at 20 uM after 48 hrs by sulpharhodamine B assay. The settings on record: THP-1, 48 h, read-out: GI. The gist of the method: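 Cells grown in RPMI-1640/MEM with 10% FCS, penicillin/streptomycin, 37 °C, 5% CO2. Seeded in 96-well plates, allowed to adhere overnight, then exposed 48 h to analogs in DMSO (vehicle <0.2% in controls). TCA-fixed, stained with 0.4% SRB in 1% acetic acid, dye solubilized in 10 mM Tris base, OD 570 nm (ref 620 nm). Mean ± SD of three experiments run in triplicate.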

In a further assay the test system is A549. The assay can be described thus: Growth inhibition of human A549 cells at 20 uM after 48 hrs by sulpharhodamine B assay. The settings on record: A549, 48 h, read-out: GI. A digest of the protocol: as §1
A further assay concerns OVCAR-5. Put plainly: Growth inhibition of human OVCAR5 cells at 20 uM after 48 hrs by sulpharhodamine B assay. The settings on record: OVCAR-5, 48 h, read-out: GI. The gist of the method:
(§2)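 Cells grown at 37 °C, 5% CO2 in RPMI-1640/MEM with 10% FCS and penicillin/streptomycin, then seeded in 96-well plates and allowed to adhere overnight. Compound was added in DMSO (vehicle <0.2% in untreated controls) and incubated 48 h. Cells were fixed with ice-cold TCA, stained with 0.4% SRB in 1% acetic acid, and the dye solubilised in 10 mM Tris-base. OD read at 570 nm (reference 620 nm).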

For the next assay, the system named is HeLa. Put plainly: Growth inhibition of human HeLa cells at 20 uM after 48 hrs by sulpharhodamine B assay. The settings on record: read-out: GI. A digest of the protocol:
as §2

A further assay deals with DU-145. Put plainly: Growth inhibition of human DU145 cells at 20 uM after 48 hrs by sulpharhodamine B assay. The settings on record: DU-145, 48 h, read-out: GI. The gist of the method:
as §1

Another assay has as its system IMR-32. The assay can be described thus: Growth inhibition of human IMR32 cells at 20 uM after 48 hrs by sulpharhodamine B assay. The settings on record: IMR-32, 48 h, read-out: GI. A digest of the protocol:
as §1

Consider `O=c1[nH]cc(F)c(=O)[nH]1` [FLUOROURACIL], for which the inhibition of growth at 20 µM in the assay on HCT-15 is 63%; with PC-3, 75%; in the assay with THP-1 it was 85%; with A549, 76%; with OVCAR-5, 75%; in the assay with HeLa, 71%. For the same compound, the inhibition of growth at 20 µM is 75% in the assay on DU-145 and 79% with IMR-32.

(Values after ChEMBL document CHEMBL1944511, “Bakuchiol derivatives as novel and potent cytotoxic agents: a report” (Eur J Med Chem, 2012).)
